We go through 18 molecules from ChEMBL document CHEMBL4152256, “Structure-activity relationship of new antimalarial 1-aryl-3-susbtituted propanol derivatives: Synthesis, preliminary toxicity profiling, parasite life cycle stage studies, target exploration, and targeted delivery” (Eur J Med Chem, 2018).

Data set [1] relates to Plasmodium falciparum. Nature of the data set: Antiplasmodial activity against multidrug-resistant Plasmodium falciparum FCR-3 by [3H]-hypoxanthine incorporation assay. It counts as functional, organism-based, FCR-3/Gambia. The conditions noted are these: Plasmodium falciparum, FCR-3/Gambia. The essentials:
(§1)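 Blood-stage P. falciparum 3D7 and FCR-3 were tested by a modified [3H]-hypoxanthine incorporation assay. Chloroquine was the reference in all runs.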

Data set [2] deals with Plasmodium falciparum. Description: Antiplasmodial activity against chloroquine-sensitive Plasmodium falciparum 3D7 by [3H]-hypoxanthine incorporation assay. It counts as functional, organism-based. The conditions noted are these: Plasmodium falciparum, 3D7. In short, it runs like this: as §1
Data set [3] can be described thus: Cytotoxicity against human HepG2A16 cells by MTT assay. It counts as cell-based. The note with it: HepG2A16 cells. The essentials: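 MTT viability assay on HepG2-A16 cells, giving CC50 values.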
The nature of data set [4]: Selectivity index, ratio of CC50 for human HepG2A16 cells by MTT assay to IC50 for multidrug-resistant Plasmodium falciparum FCR-3. The data set is classed as toxicity. The conditions noted are these: HepG2A16 cells, read-out: Ratio CC50/IC50. The essentials: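 HepG2-A16 human hepatoma cells were tested by MTT viability assay to give CC50. Blood-stage activity was measured against the multidrug-resistant P. falciparum FCR-3 strain by [3H]-hypoxanthine incorporation to give IC50. SI = CC50 HepG2 / FCR-3 IC50.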

For `O=[N+]([O-])c1ccc(N2CCC(NCCC(O)c3ccccc3)CC2)c(C(F)(F)F)c1` (stereo not drawn), the IC50 in the data set with Plasmodium falciparum [1] was 1.8 µM; in the data set on Plasmodium falciparum [2], 4.42 µM. Moreover, the CC50 in data set [3] was 27.6 µM. The selectivity ratio in data set [4] is 15.

In the case of `COc1ccccc1N1CCN(CCC(O)c2ccc(-c3ccccc3)cc2)CC1` (stereo not drawn), the IC50 in the data set on Plasmodium falciparum [1] turned out to be 2.78 µM; in the data set on Plasmodium falciparum [2], 7.25 µM. Also, in data set [3], half-maximal cytotoxicity (CC50) was put at 24.4 µM. Also, the selectivity ratio in data set [4] is 9.

For the molecule `COc1ccccc1N1CCN(CCC(O)c2ccc3ccccc3c2)CC1` (stereo not drawn), the IC50 was 2.63 µM in the data set on Plasmodium falciparum [1] and 4.08 µM in the data set on Plasmodium falciparum [2]. Moreover, the CC50 in data set [3] was 95 µM. In data set [4], the selectivity ratio came out at 36.

With `COc1ccc(C(O)CCN2CC=C(c3ccc(F)cc3)CC2)cc1` (stereo not drawn), the IC50 in the data set with Plasmodium falciparum [1] worked out at 11.5 µM; with Plasmodium falciparum [2], 18.2 µM. Also, the midpoint of cytotoxicity in data set [3], the CC50, lay at 152 µM. In addition, the selectivity ratio in data set [4] turned out to be 13.

Turning to `OC(CCN1CC=C(c2ccc(F)cc2)CC1)c1ccc(Br)cc1` (stereo not drawn), the IC50 with Plasmodium falciparum [1] is 2.68 µM; in the data set with Plasmodium falciparum [2], 5.42 µM. The CC50 in data set [3] came to 109 µM. The selectivity ratio in data set [4] came out at 41.

Turning to `OC(CCN1CC=C(c2ccc(F)cc2)CC1)c1ccc(Cl)cc1` (stereo not drawn), the IC50 amounted to 2.29 µM with Plasmodium falciparum [1] and 3.57 µM with Plasmodium falciparum [2]. Moreover, the CC50 in data set [3] is 110 µM. For the same molecule, the selectivity ratio in data set [4] came out at 48.

As for `OC(CCN1CC=C(c2ccc(F)cc2)CC1)c1ccccc1` (stereo not drawn), the IC50 with Plasmodium falciparum [1] turned out to be 9.04 µM; in the data set on Plasmodium falciparum [2] it was 10.6 µM. In addition, the CC50 in data set [3] came out at 121 µM. The selectivity ratio in data set [4] was 13.

Turning to `COc1ccccc1N1CCN(CCC(O)c2ccccc2)CC1` (stereo not drawn), the IC50 in the data set on Plasmodium falciparum [1] worked out at 15.7 µM; with Plasmodium falciparum [2] it was 13.9 µM. This molecule gave a CC50 in data set [3] of over 612 µM. Further, the selectivity ratio in data set [4] was over 39.

Regarding `O=[N+]([O-])c1ccc(N2CCC(NCCC(O)c3ccc(F)c(F)c3)CC2)c(C(F)(F)F)c1` (stereo not drawn), the half-maximal inhibitory concentration (IC50) in the data set with Plasmodium falciparum [1] came out at 0.53 µM; in the data set with Plasmodium falciparum [2], 0.67 µM. The molecule further gave a CC50 in data set [3] of 13.3 µM. Further, in data set [4], the selectivity ratio stood at 25.

In the case of `O=[N+]([O-])c1ccc(N2CCN(CCC(O)c3ccc(F)c4ccccc34)CC2)c(C(F)(F)F)c1` (stereo not drawn), in the data set with Plasmodium falciparum [1], half-maximal inhibition (IC50) was put at 0.5 µM. This lies in the sub-micromolar range.

Turning to `COc1ccc(C(O)CCN2CCN(c3ccccc3OC)CC2)cc1` (stereo not drawn), the IC50 with Plasmodium falciparum [1] was found to be 7.98 µM; in the data set on Plasmodium falciparum [2] it was 10.5 µM. The CC50 in data set [3] amounted to 371 µM. Moreover, in data set [4], the selectivity ratio amounted to 46.

As to `OC(CCN1CC=C(c2ccc(F)cc2)CC1)c1ccc(F)c(F)c1` (stereo not drawn), the IC50 came to 2.01 µM with Plasmodium falciparum [1] and 2.79 µM with Plasmodium falciparum [2]. Moreover, half-maximal cytotoxicity in data set [3] (CC50) was put at 97 µM. Also, in data set [4], the selectivity ratio was determined as 48.

In the case of `O=[N+]([O-])c1ccc(N2CCC(NCCC(O)c3ccc(F)c(Cl)c3)CC2)c(C(F)(F)F)c1` (stereo not drawn), the IC50 in the data set on Plasmodium falciparum [1] was 0.51 µM; in the data set with Plasmodium falciparum [2] it was 0.71 µM. The molecule further returned a CC50 in data set [3] of 4.61 µM. The selectivity ratio in data set [4] was determined as 9.

On to `O=[N+]([O-])c1cc(C(F)(F)F)ccc1N1CCN(CCC(O)c2ccc(F)c3ccccc23)CC1` (stereo not drawn), for which, in the data set with Plasmodium falciparum [1], the IC50 came out at 5 µM.

For `COc1ccc(C(O)CCN2CC=C(c3ccc(F)cc3)CC2)c(OC)c1` (stereo not drawn), the IC50 was determined as 9.48 µM in the data set on Plasmodium falciparum [1] and 24.1 µM in the data set with Plasmodium falciparum [2]. Half-maximal cytotoxicity in data set [3] (CC50) was put at 91.4 µM. In addition, in data set [4], the selectivity ratio stood at 10.

Consider `N#Cc1ccc(C(O)CCNC2CCN(c3ccc([N+](=O)[O-])cc3C(F)(F)F)CC2)cc1` (stereo not drawn), for which the figures for the IC50 in the data set on Plasmodium falciparum [1] and with Plasmodium falciparum [2] were 2.02 µM and 4.22 µM, respectively. The molecule also showed a CC50 in data set [3] of 23 µM. Moreover, the selectivity ratio in data set [4] worked out at 11.

As to `OC(CCN1CC=C(c2ccc(F)cc2)CC1)c1ccc(F)c(Cl)c1` (stereo not drawn), the IC50 came out at 7.06 µM in the data set with Plasmodium falciparum [1] and 2.27 µM in the data set on Plasmodium falciparum [2]. The molecule further showed a CC50 in data set [3] of 54.1 µM. Moreover, in data set [4], the selectivity ratio turned out to be 8.

Molecule `OC(CCN1CCN(c2ccc(C(F)(F)F)cc2)CC1)c1ccc(F)c2ccccc12` (stereo not drawn) gave a half-inhibitory concentration (IC50) in the data set on Plasmodium falciparum [1] of 0.93 µM.
